Each structure is given as a SMILES string.

In this assay the target is T1, Progesterone receptor (Homo sapiens) (UniProt P06401).
T1 sequence (whole entry): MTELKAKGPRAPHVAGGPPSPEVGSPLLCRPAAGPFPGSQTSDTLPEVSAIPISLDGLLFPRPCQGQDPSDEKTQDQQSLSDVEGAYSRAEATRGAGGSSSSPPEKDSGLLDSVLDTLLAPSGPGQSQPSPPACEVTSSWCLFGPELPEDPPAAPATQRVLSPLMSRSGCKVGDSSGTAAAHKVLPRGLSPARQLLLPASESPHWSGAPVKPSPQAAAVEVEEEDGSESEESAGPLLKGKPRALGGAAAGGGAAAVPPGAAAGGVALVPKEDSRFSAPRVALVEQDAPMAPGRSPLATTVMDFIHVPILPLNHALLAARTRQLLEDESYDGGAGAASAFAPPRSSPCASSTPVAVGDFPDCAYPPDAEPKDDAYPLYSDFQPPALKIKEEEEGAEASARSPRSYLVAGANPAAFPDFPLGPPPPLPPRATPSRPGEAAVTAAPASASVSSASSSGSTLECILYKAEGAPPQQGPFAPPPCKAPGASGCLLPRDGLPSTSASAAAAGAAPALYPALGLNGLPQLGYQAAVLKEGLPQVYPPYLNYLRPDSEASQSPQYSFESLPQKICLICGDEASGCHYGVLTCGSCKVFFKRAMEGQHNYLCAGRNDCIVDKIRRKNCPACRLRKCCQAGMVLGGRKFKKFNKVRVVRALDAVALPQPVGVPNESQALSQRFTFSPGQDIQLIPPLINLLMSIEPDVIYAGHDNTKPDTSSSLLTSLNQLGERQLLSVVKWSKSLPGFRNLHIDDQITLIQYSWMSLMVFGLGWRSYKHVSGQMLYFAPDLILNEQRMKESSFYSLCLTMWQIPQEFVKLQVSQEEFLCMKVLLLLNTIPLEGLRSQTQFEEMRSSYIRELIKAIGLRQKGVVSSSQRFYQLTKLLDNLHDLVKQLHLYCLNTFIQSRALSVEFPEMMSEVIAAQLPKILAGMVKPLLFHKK
Nature of the assay: Agonist efficacy for human progesterone receptor (hPR) was compared to that of progesterone (100%). The assay is classed as functional. Summed up:
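Cotransfection assay in CV-1 cells transiently transfected by calcium phosphate coprecipitation with hPR plasmid, MTV-LUC reporter, pRS-β-Gal and filler DNA. Full dose–response curves from 10^-12 to 10^-5 M were run. […] Values are the mean of at least three experiments with triplicate determinations, or of two experiments, or a single experiment.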
`CC1=CC(C)(C)Nc2ccc3c(c21)C(c1cccc(C(F)(F)F)c1)Oc1ccccc1-3` (stereo unspecified) yielded an Efficacy of 96%. To `CC1=CC(C)(C)Nc2ccc3c(c21)C(c1ccc(Cl)c(F)c1)Oc1ccccc1-3` (stereo unspecified) belongs 59%; to `CC1=CC(C)(C)Nc2ccc3c(c21)C(c1cc(Cl)cc(Cl)c1)Oc1ccccc1-3` (stereo unspecified), 57%. For `CC1=CC(C)(C)Nc2ccc3c(c21)C(c1ccc(Br)cc1)Oc1ccccc1-3` (stereo unspecified), the Efficacy worked out at 59%. Next, `CC1=CC(C)(C)Nc2ccc3c(c21)C(c1cc(C)cc(Br)c1)Oc1ccccc1-3` (stereo unspecified): 65%; `CC1=CC(C)(C)Nc2ccc3c(c21)C(c1ccc(Cl)c(C)c1)Oc1ccccc1-3` (stereo unspecified): 68%; `CC1=CC(C)(C)Nc2ccc3c(c21)C(c1cccc(Cl)c1)Oc1ccccc1-3` (stereo unspecified): 76%. For `CC1=CC(C)(C)Nc2ccc3c(c21)C(c1cccc(Br)c1)Oc1ccccc1-3` (stereo unspecified), the Efficacy is 77%. Next, `CC1=CC(C)(C)Nc2ccc3c(c21)C(c1ccc(Cl)c(Cl)c1)Oc1ccccc1-3` (stereo unspecified): 66%. Next, `CC1=CC(C)(C)Nc2ccc3c(c21)C(c1ccc(C)cc1)Oc1ccccc1-3` (stereo unspecified): 59%; `CC1=CC(C)(C)Nc2ccc3c(c21)C(c1ccc(C)c(F)c1)Oc1ccccc1-3` (stereo unspecified): 83%.

The record behind these values is ChEMBL document CHEMBL1131454 (J Med Chem, 1998).
